Data from ChEMBL document CHEMBL1145589, “Discovery of benzamide tetrahydro-4H-carbazol-4-ones as novel small molecule inhibitors of Hsp90” (Bioorg Med Chem Lett, 2008).
pIC50, pKd: −log10 of the molar value.

Columns and labels:
SK-BR-3 [1] = assay: Inhibition of Her2 degradation in human SKBR3 cells by ELISA; format: functional, cell-based
Procedure, shortened: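 Cellular ELISA in SKBR3 cells treated 24 h with compound, then methanol-fixed; Her2 detected with mouse anti-Her2 primary and peroxidase-conjugated anti-mouse secondary antibody; IC50 determined.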

[2] = Binding affinity to Hsp90 in pig spleen extract by Bradford protein assay; format: tissue-based, Sus scrofa
[3] = Inhibition of pS6 in A375 cells; format: cell-based; settings: A-375
Procedure, shortened: (§1)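 High content imaging: A375 cells treated 24 h with compound, fixed in 4% PBS-buffered formalin, probed with anti-Hsp70 or anti-phospho-S6 primary antibodies, then TRITC- or FITC-conjugated secondaries, and imaged.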

HT-29 = assay: Inhibition of cell proliferation in human HT29 cells; format: functional, cell-based
Procedure, shortened: (§2)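 Cells seeded in 96-well plates; compound added 24 h later, then growth continued for a further 72 or 144 h depending on the line's growth rate before proliferation was measured.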

[4] = Inhibition of pErk in AU565 cells; format: cell-based
MDA-MB-231 = assay: Inhibition of cell proliferation in human MDA-MB-231 cells; format: functional, cell-based; procedure, shortened: as §2
NCI-H460 = assay: Inhibition of cell proliferation in human NCI-H460 cells; format: functional, cell-based; procedure, shortened: as §2
SK-MEL-5 = assay: Inhibition of cell proliferation in human SKMEL5 cells; format: functional, cell-based; procedure, shortened: as §2
PC-3 = assay: Inhibition of cell proliferation in human PC3 cells; format: functional, cell-based; procedure, shortened: as §2
SK-BR-3 [5] = assay: Inhibition of Her2 degradation in human SKBR3 cells
LNCaP = assay: Inhibition of cell proliferation in human LNCAP cells; format: functional, cell-based; procedure, shortened: as §2
A-375 [6] = assay: Induction of Hsp70 in human A375 cells; format: functional, cell-based; procedure, shortened: as §1
SW-620 = assay: Inhibition of cell proliferation in human SW620 cells; format: functional, cell-based; procedure, shortened: as §2
MCF7 = assay: Inhibition of cell proliferation in human MCF7 cells; format: functional, cell-based; procedure, shortened: as §2
A-375 [7] = assay: Inhibition of cell proliferation in human A375 cells; format: functional, cell-based; procedure, shortened: as §2

## NC(=O)c1ccc(-n2c3c(c4cc(F)ccc42)C(=O)CCC3)cc1NCc1cccnc1
SK-BR-3 [1]
  pIC50: 5.19
[2]
  pKd: 5.96

## NC(=O)c1ccc(-n2c3c(c4cc(F)ccc42)C(=O)CCC3)cc1NCCCN1CCOCC1
SK-BR-3 [1]
  pIC50: 5.55
[2]
  pKd: 5.96

## CC1(C)CC(=O)c2c(n(-c3ccc(C(N)=O)cc3)c3ccccc23)C1
SK-BR-3 [1]
  pIC50: < 4.30
[2]
  pKd: 6.12

## COCCNc1cc(-n2c3c(c4cc(F)ccc42)C(=O)CCC3)ccc1C(N)=O
SK-BR-3 [1]
  pIC50: 5.39
[2]
  pKd: 6.11

## NC(=O)c1ccc(-n2c3c(c4ccccc42)C(=O)CCC3)cc1Nc1ccccc1
SK-BR-3 [1]
  pIC50: 5.68
[2]
  pKd: 6.00

## CN(C)CCNc1cc(-n2c3c(c4cc(F)ccc42)C(=O)CCC3)ccc1C(N)=O
SK-BR-3 [1]
  pIC50: 4.47
[2]
  pKd: 5.92

## COc1cc(-n2c3c(c4ccccc42)C(=O)CCC3)ccc1C(N)=O
SK-BR-3 [1]
  pIC50: < 4.30
[2]
  pKd: < 5.00

## COc1ccc(CNc2cc(-n3c4c(c5ccccc53)C(=O)CCC4)ccc2C(N)=O)cc1
SK-BR-3 [1]
  pIC50: < 5.00
[2]
  pKd: < 5.00

## CC1CC(=O)c2c(n(-c3ccc(C(N)=O)c(NCC4CC4)c3)c3ccccc23)C1 (centres undefined)
SK-BR-3 [1]
  pIC50: 5.16
[2]
  pKd: 5.54

## NC(=O)c1ccc(-n2c3c(c4ccccc42)C(=O)CCC3)cc1N
SK-BR-3 [1]
  pIC50: < 5.00
[2]
  pKd: 5.54

## NC(=O)c1ccc(-n2c3c(c4ccccc42)C(=O)CCC3)cc1NCc1ccncc1
SK-BR-3 [1]
  pIC50: 5.30
[2]
  pKd: 6.09

## NC(=O)c1ccc(-n2c3c(c4ccccc42)C(=O)CCC3)cc1NC1CCC(O)CC1 (centres undefined)
SK-BR-3 [1]
  pIC50: 5.92
[2]
  pKd: 6.05

## C=CCNc1cc(-n2c3c(c4cc(F)ccc42)C(=O)CCC3)ccc1C(N)=O
SK-BR-3 [1]
  pIC50: 5.27
[2]
  pKd: 6.60

## NC(=O)c1ccc(-n2c3c(c4ccccc42)C(=O)CCC3)cc1Br
SK-BR-3 [1]
  pIC50: < 5.00
[2]
  pKd: < 5.00

## CC1(C)CC(=O)c2c(n(-c3ccc(C(N)=O)c(Nc4ccccc4)c3)c3ccccc23)C1
[2]
  pKd: < 5.00

## COCCNc1cc(-n2c3c(c4ccccc42)C(=O)CCC3)ccc1C(N)=O
SK-BR-3 [1]
  pIC50: 5.05

## NC(=O)c1ccc(-n2c3c(c4ccccc42)C(=O)CCC3)cc1NCc1ccccc1
SK-BR-3 [1]
  pIC50: < 5.00
[2]
  pKd: < 5.00

## NC(=O)c1ccc(-n2c3c(c4ccccc42)C(=O)CCC3)cc1NC1CCOCC1
[3]
  pIC50: 7.15
HT-29
  pIC50: 6.43
[4]
  pIC50: 6.23
MDA-MB-231
  pIC50: 6.02
SK-BR-3 [1]
  pIC50: 6.25
NCI-H460
  pIC50: 6.05
SK-MEL-5
  pIC50: 6.47
PC-3
  pIC50: 6.09
SK-BR-3 [5]
  pIC50: 6.25
LNCaP
  pIC50: 6.15
[2]
  pKd: 6.39
A-375 [6]
  pIC50: 6.64
SW-620
  pIC50: 6.59
MCF7
  pIC50: 6.54
A-375 [7]
  pIC50: 6.40

## NC(=O)c1ccc(-n2c3c(c4ccccc42)C(=O)CCC3)cc1NC1CC1
SK-BR-3 [1]
  pIC50: 5.27
[2]
  pKd: 6.46

## CC1CC(=O)c2c(n(-c3ccc(C(N)=O)c(Br)c3)c3ccccc23)C1 (centres undefined)
[2]
  pKd: < 5.00

## NC(=O)c1ccc(-n2c3c(c4cc(F)ccc42)C(=O)CCC3)cc1NN1CCOCC1
SK-BR-3 [1]
  pIC50: 5.80
[2]
  pKd: 6.57

## NC(=O)c1ccc(-n2c3c(c4ccccc42)C(=O)CCC3)cc1NC1CCC1
SK-BR-3 [1]
  pIC50: 5.17
[2]
  pKd: 6.51

## NC(=O)c1ccc(-n2c3c(c4ccccc42)C(=O)CCC3)cc1NCCN1CCCC1
SK-BR-3 [1]
  pIC50: 4.51
[2]
  pKd: 5.72

## CCCNc1cc(-n2c3c(c4ccccc42)C(=O)CCC3)ccc1C(N)=O
SK-BR-3 [1]
  pIC50: 5.28
[2]
  pKd: 6.46

## NC(=O)c1ccc(-n2c3c(c4cc(F)ccc42)C(=O)CCC3)cc1NC1CC1
SK-BR-3 [1]
  pIC50: 5.89
[2]
  pKd: 6.60

## CC1(C)CC(=O)c2c(n(-c3ccc(C(N)=O)c(NC4CC4)c3)c3ccccc23)C1
SK-BR-3 [1]
  pIC50: 6.21
[2]
  pKd: 6.46

## NC(=O)c1ccc(-n2c3c(c4ccccc42)C(=O)CCC3)cc1NCC1CC1
SK-BR-3 [1]
  pIC50: 5.89
[2]
  pKd: 6.57

## CC1CC(=O)c2c(n(-c3ccc(C(N)=O)c(NC4CC4)c3)c3ccccc23)C1 (centres undefined)
SK-BR-3 [1]
  pIC50: 5.15

## NC(=O)c1ccc(-n2c3c(c4ccccc42)C(=O)CCC3)cc1
SK-BR-3 [1]
  pIC50: < 4.30
[2]
  pKd: 5.74

## N#Cc1cc(-n2c3c(c4ccccc42)C(=O)CCC3)ccc1C(N)=O
SK-BR-3 [1]
  pIC50: < 4.30
[2]
  pKd: < 5.00
